In ChEMBL document CHEMBL4811308, “Design, synthesis and broad spectrum antibreast cancer activity of diarylindoles via induction of apoptosis in aggressive breast cancer cells” (Bioorg Med Chem, 2021):

Tests used:
Assay type in all cases: organism-based
[1] = Acute toxicity in Swiss albino mouse assessed as albumin at 50 mg/kg, po administered once and observed for 7 days (reference value: 1.62 +/- 0.09 g/dl); conditions: in vivo, 168 h, time 7 day
[2] = Acute toxicity in Swiss albino mouse assessed as creatinine level at 5 mg/kg, po administered once and observed for 7 days (reference value: 0.11 +/- 0.03 mg/dL); conditions: in vivo, 168 h, time 7 day
[3] = Acute toxicity in Swiss albino mouse assessed as albumin at 5 mg/kg, po administered once and observed for 7 days (reference value: 1.62 +/- 0.09 g/dl); conditions: in vivo, 168 h, time 7 day
[4] = Acute toxicity in Swiss albino mouse assessed as creatinine level at 50 mg/kg, po administered once and observed for 7 days (reference value: 0.11 +/- 0.03 mg/dL); conditions: in vivo, 168 h, time 7 day
[5] = Acute toxicity in Swiss albino mouse assessed as absolute lungs weight at 5 to 300 mg/kg, po administered once and observed for 7 days; conditions: in vivo, 168 h, dose 5-300 mg/kg, time 7 day
How it was run: (§1)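 Acute oral toxicity per OECD guideline 423; mice 20–25 g, 3 male + 3 female per group, acclimatized 7 days at 22 ± 5 °C, 12 h light/dark. Compound dissolved in minimal DMSO, diluted in 0.7% CMC, single oral dose of 5, 50 or 300 mg/kg; controls given vehicle only. Clinical signs checked hourly on dosing day, then daily. Samples and body weights taken on day 7.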

[6] = Acute toxicity in Swiss albino mouse assessed as cholesterol level at 300 mg/kg, po administered once and observed for 7 days (reference value: 122.05 +/- 8.12 mg/dl); conditions: in vivo, 168 h, time 7 day
[7] = Acute toxicity in Swiss albino mouse assessed as triglyceride level at 5 mg/kg, po administered once and observed for 7 days (reference value: 81.12 +/- 7.75 mg/dl); conditions: in vivo, 168 h, time 7 day
[8] = Acute toxicity in Swiss albino mouse assessed as WBC level at 50 mg/kg, po administered once and observed for 7 days (reference value: 8.55 +/- 2.71 /mm3); conditions: in vivo, 168 h, time 7 day
[9] = Acute toxicity in Swiss albino mouse assessed as cholesterol level at 5 mg/kg, po administered once and observed for 7 days (reference value: 122.05 +/- 8.12 mg/dl); conditions: in vivo, 168 h, time 7 day
[10] = Acute toxicity in Swiss albino mouse assessed as SGOT level at 5 mg/kg, po administered once and observed for 7 days (reference value: 22.94 +/- 4.04 U/L); conditions: in vivo, 168 h, time 7 day
[11] = Acute toxicity in Swiss albino mouse assessed as body weight at 50 mg/kg, po administered once and observed for 7 days (reference value: 22.75 +/- 0.93 gm); conditions: in vivo, 168 h, time 7 day
[12] = Acute toxicity in Swiss albino mouse assessed as absolute kidney weight at 5 to 300 mg/kg, po administered once and observed for 7 days; conditions: in vivo, 168 h, dose 5-300 mg/kg, time 7 day; how it was run: as §1
[13] = Acute toxicity in Swiss albino mouse assessed as body weight at 5 mg/kg, po administered once and observed for 7 days (reference value: 22.75 +/- 0.93 gm); conditions: in vivo, 168 h, time 7 day
[14] = Acute toxicity in Swiss albino mouse assessed as absolute brain weight at 5 to 300 mg/kg, po administered once and observed for 7 days; conditions: in vivo, 168 h, dose 5-300 mg/kg, time 7 day; how it was run: as §1
[15] = Acute toxicity in Swiss albino mouse assessed as SGPT level at 300 mg/kg, po administered once and observed for 7 days (reference value: 12.65 +/- 2.98 U/L); conditions: in vivo, 168 h, time 7 day
[16] = Acute toxicity in Swiss albino mouse assessed as effect on posture at 5 to 300 mg/kg, po administered once and observed for 7 days; conditions: in vivo, 168 h, dose 5-300 mg/kg, time 7 day; how it was run: as §1
[17] = Acute toxicity in Swiss albino mouse assessed as RBC level at 5 mg/kg, po administered once and observed for 7 days (reference value: 9.21 +/- 0.32 /mm3); conditions: in vivo, 168 h, time 7 day
[18] = Acute toxicity in Swiss albino mouse assessed as SGPT level at 50 mg/kg, po administered once and observed for 7 days (reference value: 12.65 +/- 2.98 U/L); conditions: in vivo, 168 h, time 7 day

SMILES | Activity [1] | Activity [2] | Activity [3] | Activity [4] | Activity [5] | Activity [6] | Activity [7] | Activity [8] | Activity [9] | Activity [10] | Activity [11] | Activity [12] | Activity [13] | Activity [14] | Activity [15] | Activity [16] | Activity [17] | Activity [18]
COc1ccc2c(c1)c(Cc1ccc(OCCN(C)C)cc1)c(-c1cc(OC)c(OC)c(OC)c1)n2Cc1ccc(OCCN(C)C)cc1 | 1.43 g/dL | 0.12 mg/dL | 1.52 g/dL | 0.14 mg/dL | Non-Toxic | 132.33 mg/dL | 63.83 mg/dL | 4.86 thousands/mm3 | 112.13 mg/dL | 22.11 U/L | 21.31 g | Non-Toxic | 21.71 g | Non-Toxic | 16 U/L | Non-Toxic | 9.67 million/mm3 | 15.07 U/L
COc1ccc2c(c1)c(Cc1ccc(OC(C)CN(C)C)cc1)c(-c1cc(OC)c(OC)c(OC)c1)n2Cc1ccc(OC(C)CN(C)C)cc1 (stereo unspecified) | 1.29 g/dL | 0.12 mg/dL | 1.48 g/dL | 0.12 mg/dL | Non-Toxic | 108.72 mg/dL | 105.82 mg/dL | 7.5 thousands/mm3 | 117.25 mg/dL | 28.86 U/L | 23.48 g | Non-Toxic | 21.6 g | Non-Toxic | 19.12 U/L | Non-Toxic | 9.12 million/mm3 | 18.69 U/L
